The sample as a whole holds a higher share of hits than the screen did.
CHOP inh = inhibitors of CHOP induction in ER stress response; 3.8% of 220,000 active; CHO-K1 CHOP-promoter luciferase, tunicamycin-induced, 15-18 h; AID 2732; inhibition, % at 10 µM;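 active = compounds that reduced the stress-induced luciferase reporter signal by more than about 70% of percent inhibition, limit read from the data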;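 note: 0% = tunicamycin plus vehicle and 100% = wells without tunicamycin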
UPR XBP1 act = adaptive UPR (XBP1) activation; CHO-XBP1 luciferase reporter, IRE1-XBP1 UPR activation, luminescence; percent of tunicamycin response, DMSO as zero; activation, % at 20 µM; 0.33% of 330,000 active; AID 463104;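 active = versus positive control, 20 µM dose yields 30% or more activation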;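 note: 100% = tunicamycin at 10 µg/mL and 0% = DMSO only wells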
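Assay system: IRE1-XBP1 luciferase reporter CHO line. Input: 1000 cells/well. Buffer or medium: F12 with 10% serum. Doses: 20 µM, 1% DMSO. Times: overnight seeding at 37 °C, 6 h compound treatment at 37 °C. Technique: Steady-Glo luciferase glow luminescence, 10 min after reagent addition.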
Dynein cargo inh = dynein cargo transport inhibition | 3617.4 mouse cells, GR-EGFP nuclear translocation imaging; test concentration mostly 20 µM; stimulated with dexamethasone, 1 µM; hits give low values | z-score, hits read low | 0.47% of 220,000 active | AID 1381;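 active = plate z-score of nuclear minus cytoplasmic receptor signal below a set negative limit, without overly bright fluorescence or cell loss, cut at about -3.5 in these data, passing the limit was not always enough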;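 note: z-score of nuclear minus cytoplasmic ring GR-EGFP intensity difference per well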
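medium = tetracycline-free induction medium containing charcoal-stripped FBS | also added = 1.0 µM final dexamethasone stimulus | schedule = 48 h induction, 1 h compound, 30 min dex at 37 °C | technique = fixed, Hoechst-stained cells imaged at 10x for EGFP | measure = GR-EGFP nuclear translocation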
p-CIP stab down = lowers stability of the mouse p/CIP coactivator protein; Q05BA5; F442A p/CIP-EGFP cells, EGFP fluorescence, 16 h; decrease of EGFP signal, % at 10 µM; 0.01% of 290,000 active;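 active = EGFP signal decrease of at least 30% at 10 µM or well 3 SD below plate mean, unless failing retest; inactive = the rest, including hits failing retest or dose response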
Target sequence (Q05BA5 1-1403): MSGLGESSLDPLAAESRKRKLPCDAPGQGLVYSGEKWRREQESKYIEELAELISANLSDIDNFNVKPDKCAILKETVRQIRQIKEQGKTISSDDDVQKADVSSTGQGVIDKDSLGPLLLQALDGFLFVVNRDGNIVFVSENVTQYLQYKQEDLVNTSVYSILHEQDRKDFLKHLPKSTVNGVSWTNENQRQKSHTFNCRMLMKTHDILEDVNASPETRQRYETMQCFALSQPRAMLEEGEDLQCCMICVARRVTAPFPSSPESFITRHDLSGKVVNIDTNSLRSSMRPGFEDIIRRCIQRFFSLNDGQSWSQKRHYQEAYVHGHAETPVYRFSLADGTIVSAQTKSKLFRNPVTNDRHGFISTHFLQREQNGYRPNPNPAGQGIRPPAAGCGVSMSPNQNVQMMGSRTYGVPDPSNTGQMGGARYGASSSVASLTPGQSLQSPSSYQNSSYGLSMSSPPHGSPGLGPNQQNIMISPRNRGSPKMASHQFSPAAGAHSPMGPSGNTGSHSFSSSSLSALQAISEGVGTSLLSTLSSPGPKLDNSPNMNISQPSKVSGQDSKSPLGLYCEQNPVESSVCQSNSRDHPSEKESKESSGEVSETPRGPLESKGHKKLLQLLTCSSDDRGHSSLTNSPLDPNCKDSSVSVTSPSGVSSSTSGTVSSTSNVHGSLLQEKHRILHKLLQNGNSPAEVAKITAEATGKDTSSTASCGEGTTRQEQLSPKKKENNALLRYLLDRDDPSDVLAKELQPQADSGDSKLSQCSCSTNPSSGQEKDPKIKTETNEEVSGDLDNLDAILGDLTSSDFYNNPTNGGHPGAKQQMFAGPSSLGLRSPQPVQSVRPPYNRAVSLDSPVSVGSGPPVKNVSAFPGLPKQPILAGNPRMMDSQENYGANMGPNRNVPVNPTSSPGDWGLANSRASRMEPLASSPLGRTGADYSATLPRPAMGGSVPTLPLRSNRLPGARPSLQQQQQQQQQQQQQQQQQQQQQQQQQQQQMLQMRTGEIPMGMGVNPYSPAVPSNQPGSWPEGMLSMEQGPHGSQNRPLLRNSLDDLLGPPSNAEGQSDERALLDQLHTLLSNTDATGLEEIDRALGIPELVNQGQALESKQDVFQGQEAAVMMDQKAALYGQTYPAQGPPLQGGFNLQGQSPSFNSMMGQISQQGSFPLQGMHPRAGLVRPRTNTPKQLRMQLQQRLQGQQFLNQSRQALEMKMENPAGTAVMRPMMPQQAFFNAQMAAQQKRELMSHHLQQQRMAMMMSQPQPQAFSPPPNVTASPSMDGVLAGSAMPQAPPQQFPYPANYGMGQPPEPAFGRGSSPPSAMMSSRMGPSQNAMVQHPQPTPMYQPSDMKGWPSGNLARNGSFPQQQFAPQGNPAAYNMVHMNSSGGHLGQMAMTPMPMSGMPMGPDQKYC
UPR CHOP act = apoptotic UPR (CHOP) activation; activation, % at 10 µM; 0.34% of 330,000 active; CHO-CHOP luciferase reporter, luminescence; percent of tunicamycin response over DMSO baseline; AID 449763;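 active = at 10 µM dose, activation of 40% or more, normalized to positive control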;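 note: 100% = tunicamycin at 10 µg/mL and 0% = DMSO alone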
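measured by = luciferase luminescence | assay system = CHO-CHOP cells, stable luciferase reporter of PERK-eIF2a-CHOP signalling | amount = 500 reporter cells seeded per well | timing = 6 h compound exposure at 37 °C after overnight seeding | controls = positive tunicamycin 10 µg/mL, negative DMSO alone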
Beta2AR agonist = activates human beta-2 adrenergic receptor causing internalization. P07550. Am2.2-beta2AR cells, FAP receptor internalization, flow cytometry. response, % (no concentration beside the values). 0.43% of 340,000 active;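 active = response above a set limit, near 3 SD of response in nonfluorescent compounds, cut at about 42% in these data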
CHOP confirm = confirmation of CHOP induction inhibitors; shares compounds with CHOP inh; inhibition, % at 10 µM; 45% of 2,100 active; CHO-CHOP promoter luciferase reporter, tunicamycin-induced, luminescence; AID 504437;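 active = mean of three repeat readings of reporter signal inhibition above a set limit, cut at about 70% in these data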;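 note: 0% = tunicamycin plus vehicle and 100% = wells lacking tunicamycin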
* hit, by the source's call.

Screening COc1ccc(/C=C/C(=O)NC(=S)NNC(=O)c2cc(OC)c(OC)c(OC)c2)cc1OC returned CHOP inh 15, UPR XBP1 act 1, Dynein cargo inh 0.91, p-CIP stab down -6, UPR CHOP act -1 and Beta2AR agonist 2.
For CCCCCCCCCCCCCCCCCCNC(=O)OCC(COP(=O)([O-])OCC[n+]1ccsc1)OC (stereo unspecified) the results were CHOP inh -13.
`CCc1ccc(/C=c2\s/c(=C\C(=O)C(C)(C)C)[nH]c2=O)cc1` gave CHOP inh 107*, UPR XBP1 act 0, Dynein cargo inh 0.55, p-CIP stab down 1, UPR CHOP act -1, Beta2AR agonist -2 and CHOP confirm 80*.
COCC1CCN(C(=O)C2CCC(=O)N(Cc3ccc(Cl)cc3)C2)CC1 (stereo unspecified) was read as UPR XBP1 act -4, p-CIP stab down 0, UPR CHOP act 1 and Beta2AR agonist -3.
For Cc1cc2c([nH]c3ccccc32)c2c1OC(C)(C)C=C2 the results were CHOP inh 98*, UPR XBP1 act 4, Dynein cargo inh -0.48, p-CIP stab down 5, UPR CHOP act 3, Beta2AR agonist 14 and CHOP confirm 97*.
`CCC(C)(C)c1ccc(Oc2ccc(N)cc2)cc1` gave CHOP inh 108*, Dynein cargo inh 3, p-CIP stab down -2, Beta2AR agonist 29 and CHOP confirm 125*.
Screening CC1C/C(=C/c2ccncc2)C(=O)/C(=C/c2ccncc2)C1 (stereo unspecified) returned CHOP inh 99*, UPR XBP1 act 2, Dynein cargo inh -6*, p-CIP stab down -10, UPR CHOP act 36, Beta2AR agonist 27 and CHOP confirm -59.
CCOC(=O)c1c(-c2ccncc2)csc1N was read as CHOP inh 34, UPR XBP1 act 2, Dynein cargo inh 0.11, p-CIP stab down 2, UPR CHOP act -1 and Beta2AR agonist 9.
For C/C(=C\c1ccco1)C1C(C#N)=C(N)Oc2n[nH]c(-c3ccc(C)cc3)c21 (stereo unspecified) the results were CHOP inh 105*, UPR XBP1 act 3, Dynein cargo inh -0.35, p-CIP stab down -5, UPR CHOP act 0, Beta2AR agonist 0 and CHOP confirm 114*.
`Cc1cc(C)c2c(CC(=O)Nc3ccc(Cl)cn3)coc2c1` gave CHOP inh 97*, UPR XBP1 act 2, Dynein cargo inh -0.35, p-CIP stab down -3, UPR CHOP act -2, Beta2AR agonist -7 and CHOP confirm 12.
Screening CN1CCN(/N=C/c2ccc(N(c3ccccc3)c3ccccc3)cc2)CC1 returned CHOP inh 105*, UPR XBP1 act 2, Dynein cargo inh -0.33, p-CIP stab down 1, UPR CHOP act 0, Beta2AR agonist 16 and CHOP confirm -17.
`O=C(Nc1nnc(-c2ccccc2Cl)o1)c1nc2ccccc2s1` gave CHOP inh 99*, UPR XBP1 act -2, Dynein cargo inh -0.42, p-CIP stab down 1, UPR CHOP act 4, Beta2AR agonist 1 and CHOP confirm -9.
`CC(=O)c1cccc(NC(=O)N[C@@H](CC(C)C)C(=O)O)c1` gave CHOP inh 1, UPR XBP1 act -1, Dynein cargo inh -0.72, p-CIP stab down -9, UPR CHOP act -1 and Beta2AR agonist -6.
For Clc1ccc2c(N/N=C/c3ccccc3Br)ccnc2c1 the results were CHOP inh 100*, UPR XBP1 act 13, Dynein cargo inh -0.4, p-CIP stab down 6, UPR CHOP act 13, Beta2AR agonist 42* and CHOP confirm 77*.
`CC(OCC(O)CN(C)CCOc1ccccc1)c1ccc(Cl)cc1` (stereo unspecified) gave CHOP inh 35, UPR XBP1 act 2, Dynein cargo inh 2.6, p-CIP stab down -9, UPR CHOP act 2 and Beta2AR agonist -5.
For Oc1ccc2nnc3c(Br)cnn3c2c1 the results were UPR XBP1 act -2, p-CIP stab down -5, UPR CHOP act -1 and Beta2AR agonist -1.
For NC(=O)CC(NC(=O)c1ccc(Br)cc1)c1ccc(NCc2ccc(F)cc2)c([N+](=O)[O-])c1 (stereo unspecified) the results were CHOP inh 65, UPR XBP1 act -1, Dynein cargo inh -0.54, p-CIP stab down -17, UPR CHOP act -2 and Beta2AR agonist 2.
Cc1ccc(C(=O)c2oc3ccccc3c2NC(=O)c2cc(-c3ccccc3O)n[nH]2)cc1 was read as CHOP inh 61, UPR XBP1 act 19, Dynein cargo inh 0.9, p-CIP stab down -10, UPR CHOP act 3 and Beta2AR agonist -2.
For CCCn1c(=O)c(C(=O)Nc2ncccc2O)c(O)c2ccccc21 the results were UPR XBP1 act -6, p-CIP stab down -5, UPR CHOP act 1 and Beta2AR agonist 4.
`COc1ccc(C(=O)O/N=C/c2ccc(S(=O)(=O)c3ccc(Cl)cc3)nc2)cc1` gave UPR XBP1 act 1, UPR CHOP act 0 and Beta2AR agonist 2.
For Cc1ccc(NC(c2ccccc2)c2nc3ccccc3[nH]c2=O)cc1 (stereo unspecified) the results were CHOP inh 102*, UPR XBP1 act -4, Dynein cargo inh -0.61, p-CIP stab down -14, UPR CHOP act 2, Beta2AR agonist 1 and CHOP confirm 10.
Screening CC(C)CC(=O)/C(=C\c1ccc(Cl)cc1Cl)n1cncn1 returned CHOP inh 109*, Dynein cargo inh -3, p-CIP stab down -15, Beta2AR agonist 47* and CHOP confirm 3.
Screening CCOc1cc(/C=N\NC(=O)Cc2ccccc2)ccc1OCC(=O)Nc1ccc(C)c(C)c1 returned CHOP inh 97*, UPR XBP1 act 26, Dynein cargo inh -0.19, p-CIP stab down -13, UPR CHOP act 32, Beta2AR agonist 10 and CHOP confirm 127*.
For COc1cccc(N(C(=O)c2snc(C(N)=O)c2N)C(C(=O)NCC2CCCO2)c2cccs2)c1 (stereo unspecified) the results were UPR XBP1 act 2, p-CIP stab down 7, UPR CHOP act 1 and Beta2AR agonist 18.

Bioassay records as filed in PubChem.
